In the library only some 3.7% were active in any assay of this set; here they are far more common.
GPR7 antagonist = GPR7 receptor antagonists, primary screen, cell-based, fluorescence, single concentration; Neuropeptides B/W receptor type 1 (Homo sapiens), P48145; GPR7-expressing cells, fluorescence antagonist assay; inhibition, % at 4.4 µM; 1.1% of 290,000 active; in the data active = inhibition above about 16%, passing the limit was not always enough;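 also: cells stimulated with the agonist NPW; 0% = agonist with vehicle and 100% = vehicle without agonist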
Target sequence (P48145 whole entry, looked up): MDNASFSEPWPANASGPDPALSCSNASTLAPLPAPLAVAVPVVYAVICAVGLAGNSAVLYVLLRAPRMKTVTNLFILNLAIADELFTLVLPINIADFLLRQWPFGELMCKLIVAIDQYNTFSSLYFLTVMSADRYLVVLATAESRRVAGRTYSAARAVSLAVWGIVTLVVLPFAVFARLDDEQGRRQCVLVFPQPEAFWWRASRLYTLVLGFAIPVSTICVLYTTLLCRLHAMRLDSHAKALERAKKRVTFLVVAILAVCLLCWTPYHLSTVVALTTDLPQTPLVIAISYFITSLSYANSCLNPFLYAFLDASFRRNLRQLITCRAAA
OX1R antag-1 = antagonists of human orexin 1 receptor (OX1R); Orexin/Hypocretin receptor type 1 (Homo sapiens), O43613; OX1R-expressing cells, FRET antagonist read-out; inhibition, % at 6.6 µM; 1.8% of 330,000 active; AID 485270, 2010; in the data active = inhibition mostly above about 38%, no sharp cut-off; inactive = mostly below about 40%;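 also: 0% = agonist challenge alone and 100% = reference antagonist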
EP2 antag = human EP2 receptor antagonists, primary screen, TR-FRET cAMP, C6 glioma cells | C6 glioma cells expressing human EP2; cells stimulated with saturating PGE2 | 0.52% of 260,000 active | inhibition, % at 25 µM | AID 1422, 2008 | Prostaglandin E2 receptor EP2 subtype (Homo sapiens), P43116;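 active = percent inhibition above 40 after rounding to a whole number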;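 also: rat C6 glioma host cells with rolipram phosphodiesterase inhibitor present; the protocol text gives 20 µM as final concentration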
Target sequence (P43116 whole entry, looked up): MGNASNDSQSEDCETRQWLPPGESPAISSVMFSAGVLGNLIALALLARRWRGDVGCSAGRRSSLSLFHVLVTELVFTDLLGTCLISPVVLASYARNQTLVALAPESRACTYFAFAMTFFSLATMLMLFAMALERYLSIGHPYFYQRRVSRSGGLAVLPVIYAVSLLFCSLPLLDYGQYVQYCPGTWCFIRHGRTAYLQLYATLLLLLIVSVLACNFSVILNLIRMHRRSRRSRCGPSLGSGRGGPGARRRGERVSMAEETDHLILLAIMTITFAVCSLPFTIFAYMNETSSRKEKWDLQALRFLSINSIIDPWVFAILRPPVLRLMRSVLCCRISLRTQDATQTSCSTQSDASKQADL
CHO parental Ca = ATP-evoked calcium signal inhibitors, parental CHO, primary screen, counter-screen for OX1R antagonist project, cell-based, fluorescence, Fluo-8 calcium dye; 0.63% of 330,000 active; parental CHO-K1, ATP-induced calcium, Fluo-8 fluorescence; inhibition, % at 5.6 µM;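 active = inhibition above that plate's mean sample inhibition plus 3 SD, cut at about 26% in these data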;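 also: 0% = ATP-challenged DMSO wells and 100% = DMSO wells without ATP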
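Assay system: parental CHO cells; Read-out basis: percent inhibition of ATP-evoked calcium rise, normalized to controls; Benchmarks: ATP and no-ATP DMSO wells; Compound dosing: single nominal dose of 5.6 µM per compound; Signal: Fluo-8 calcium dye fluorescence; Also added: ATP as calcium-mobilizing challenge; Repeats: singlicate.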
OX1R antag-2 = OX1R (HCRTR1) antagonists, primary screen, fluorescence, CHO/OX1R cells, Fluo-8 calcium, orexin A | Fluo-8 calcium fluorescence | 0.43% of 330,000 active | AID 434989, 2010 | inhibition, % at 5 µM;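 active = inhibition above its plate's threshold, mean inhibition of all tested compounds on the plate plus 3 SD, cut at about 37% in these data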;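 also: 0% = orexin A challenge wells and 100% = SB-334867-A antagonist wells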
EP2 modulator = EP2 receptor modulators, cAMP readout, primary screen, cell-based, HTRF cAMP, PGE2 stimulation | Prostaglandin E2 receptor EP2 subtype (Homo sapiens), P43116 | EP2-expressing cells, cAMP HTRF FRET, PGE2 co-stimulation | induction, % at 25 µM | 0.83% of 260,000 active;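 active = compounds whose cAMP rise, as percent of the full-agonist control response, exceeds 60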;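 also: rat C6 glioma line stably carrying human EP2 under a CMV promoter; the protocol text gives 20 µM as final concentration; 100% = response of wells given 1 µM PGE2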
* hit, by the source's call; x = not tested or not shown.

SMILES	GPR7 antagonist	OX1R antag-1	EP2 antag	CHO parental Ca	OX1R antag-2	EP2 modulator
CCCN(CCC)CC(O)CN(c1ccccc1)S(=O)(=O)c1ccc(C)cc1 (stereo unspecified)	-1.7	11.4	3.7	-13.0	-38.8	32.5
COc1ccc(C2OC3=C(Nc4cc(C)c(C)cc4N3)C2=O)cc1 (stereo unspecified)	2.6	20.8	2.8	-6.7	-19.0	-6.2
Cc1ccc(NC(=O)COC(=O)Cc2csc(-c3ccc(Cl)cc3)n2)cc1C	5.5	14.5	8.7	1.4	-19.1	19.3
COc1ccccc1C(=O)NCCC(=O)NNC(=O)C1COc2ccccc2O1 (stereo unspecified)	x	8.6	x	-4.3	-27.2	x
Nc1nonc1/C(=N/O)N1CCCC1	-5.5	17.0	9.0	-13.3	-27.2	5.3
O=C(Nc1ccc(S(=O)(=O)N2CCOCC2)cc1)c1ccc(CN2CCc3ccccc3C2)cc1	9.4	47.3	29.3	51.2*	68.7*	-19.2
CC1CC(C)CN(C(=O)COC(=O)c2ccc3c(c2)C(=O)N(Cc2ccco2)C3=O)C1 (stereo unspecified)	x	9.8	x	-9.4	4.6	x
CCCC(c1nnnn1C(C)(C)CC)N(Cc1ccco1)Cc1cc2cc(C)c(C)cc2[nH]c1=O (stereo unspecified)	x	x	30.6	x	x	66.3*
O=C(c1ccc(N2CCCC2=O)cc1)N1CCN(c2ccccc2)CC1	13.7	6.1	14.8	-2.1	-5.9	17.5
CCSc1nsc(NC(=O)Nc2ccccc2F)n1	1.2	33.6	x	20.3	4.1	x
CCc1nc(Nc2ccc(O)cc2)c2oc3ccccc3c2n1	-8.5	17.4	x	-4.7	-24.2	x
COc1ccccc1CN(Cc1cc2cc(C)ccc2[nH]c1=O)Cc1nnnn1C1CCCC1	x	x	6.5	x	x	64.6*
COc1ccccc1CCNC(=O)Cn1ccc2cc(S(=O)(=O)N3CCCC3)ccc21	1.9	55.5*	x	-2.9	19.1	x
C/C(=N\NC(=O)c1nnn(-c2nonc2N)c1CN(C)c1ccccc1)c1cccc(O)c1	-9.8	49.5*	x	-9.7	8.5	x
O=[N+]([O-])c1ccc(Oc2ncccn2)cc1	x	44.6*	x	-7.7	-6.2	x
Brc1ccc(C2=CC(c3cccs3)n3ncnc3N2)cc1 (stereo unspecified)	-2.6	30.7	4.9	41.3*	32.9	-35.8
CC1=C(C(N)=O)C(c2ccc(Br)cc2)n2nc(CCCO)nc2N1 (stereo unspecified)	-4.9	-5.7	x	-0.2	-23.1	x
CC(C)(C)C(=O)OCCNc1nc(-c2ccccc2)nc2ccccc12	-6.4	71.8*	3.3	-16.6	-12.9	-5.1
O=C(CN1CCN(CCN2C(=O)c3cccc4cccc(c34)C2=O)CC1)c1ccc(F)cc1	-8.2	44.6*	10.9	-13.8	-31.4	2.2
CC(C)c1ccc(C(=O)OCC(=O)c2c(N)n(C)c(=O)n(C)c2=O)cc1	x	17.6	x	-6.8	-3.3	x
O=C(N=C1N=C2C=CC(Br)=CN2Cc2ccccc21)c1ccc([N+](=O)[O-])cc1[N+](=O)[O-]	-6.2	45.2*	8.9	-2.8	-18.3	-27.6
Clc1ccc2nc(-c3ccncc3)cc(-c3ccccc3)c2c1	-7.8	7.4	4.2	-5.3	-0.4	55.1
NC(=O)c1cc(Cc2ccccc2)sc1NC(=O)c1ccco1	-15.3	25.7	11.3	-18.8	-14.8	-8.9
CCOC(=O)C1=C(C)c2ccccc2N(C(=O)OC)C1(C)C(=O)OCC (stereo unspecified)	x	32.7*	x	-17.7	18.8	x
Cc1ccc(NC(=O)/C(Cl)=C\c2ccccc2)cc1	x	30.2	x	-22.5	-20.6	x
SMILES	GPR7 antagonist	OX1R antag-1	EP2 antag	CHO parental Ca	OX1R antag-2	EP2 modulator
CCn1c(=NC(=O)c2ccco2)sc2cccc(F)c21	-7.3	64.8*	12.9	-17.2	-3.7	11.4
CC(C)Cn1c(N)c(C(=O)COC(=O)c2cc(F)cc(F)c2)c(=O)n(C)c1=O	18.1*	29.2	3.4	-7.1	-8.4	-25.4
COc1ccc(OC)c(CNn2c(-c3cccc(C)c3)nc3ccccc3c2=O)c1	-15.4	50.0*	4.0	-25.5	6.2	38.7
Cc1ccccc1CSc1nnc(-c2cccs2)n1Cc1ccco1	10.8	69.3*	3.4	-37.0	7.5	14.5
COc1ccccc1C1OC2=C(Nc3ccc([N+](=O)[O-])cc3N2)C1=O (stereo unspecified)	21.6	43.5*	1.8	-9.8	-14.5	-16.7
COc1ccc(Cl)cc1NC(=O)c1ccc2c(SCC(=O)O)c3c(nc2c1)CCCC3	-7.0	10.7	x	-9.3	-19.9	x
CC1=CC(C)(C)Nc2ccc(OC(=O)c3ccco3)cc21	-5.0	50.6*	2.4	-11.0	2.5	14.4
Cc1ccc(NC2=CC(=O)C(=O)c3ccccc32)cc1	-1.2	52.2*	25.5	-21.9	-20.7	-57.0
O=C1C(Cl)=C(Nc2ccc(S(=O)(=O)Nc3ccccn3)cc2)C(=O)c2ccccc21	x	x	107.1*	x	x	-63.1
COc1ccc([N+](=O)[O-])cc1NC(=O)CSCc1ccc(Br)cc1	0.1	28.6	21.9	3.1	-14.3	10.3
O=c1oc2ccccc2n1Cc1ccccc1F	-18.7	13.7	x	-4.2	-4.6	x
CC(OC(=O)c1n[nH]c2ccccc12)C(=O)Nc1ccccc1[N+](=O)[O-] (stereo unspecified)	x	35.7*	x	-25.2	11.6	x
COCCCNc1ncnc2ccc(C)cc12	-17.3	30.5	16.1	0.8	-6.8	-5.2
COc1cccc2c(=O)c(C/C=C(/C)Cl)c(C)[nH]c12	3.8	12.6	12.7	-2.0	-23.9	-7.6
NC(=O)Nc1ccc(C(=O)OCC(=O)c2c[nH]c3ccccc23)cc1	x	6.5	x	-0.6	17.5	x
Cn1c(N)nc2c(nc(OCc3ccccc3)n2[C@H]2O[C@H](CO)[C@@H](O)[C@@H]2O)c1=O	x	x	57.2*	x	x	25.1
O=C1c2ccccc2NC(c2ccc(Cl)cc2Cl)N1Cc1ccccc1 (stereo unspecified)	7.6	29.9	8.6	-14.9	0.1	61.0*
Cc1cc(C)c2c(N)c(C(=O)N/N=C/c3cccnc3)sc2n1	1.0	47.1*	6.8	-7.9	-19.4	-47.4
COc1ccc(C(OC(=O)c2ccco2)C(=O)NC2CCCCC2)cc1OC (stereo unspecified)	-14.9	10.3	8.4	5.6	-2.1	2.2
CCOc1ccc(NC(=S)Nc2ccc3nsnc3c2)cc1	11.0	113.3*	43.9*	-12.2	-12.1	-119.3
COc1cccc(C(=O)Nc2ccc3nc(N4CCN(c5ncccn5)CC4)cc(C)c3c2)c1OC	-22.2	58.6*	11.2	-2.7	0.6	-14.8

Assay outcomes as filed in PubChem.
